Reference: ChEMBL document CHEMBL4732044, “Discovery of a promising agent IQZ23 for the treatment of obesity and related metabolic disorders” (Eur J Med Chem, 2020)
Values after ≈ are worked out from the molar mass of the structure shown. Active and inactive are the calls of the source. No cut-off for these calls is given here.

How the values were obtained:
3T3-L1 [1] = experiment: Inhibition of mouse 3T3-L1 cells adipocyte differentiation assessed as reduction in adipogenic cocktail-induced PPARgamma mRNA expression after 24 hrs by RT-qPCR analysis; assay type: functional, cell-based; settings: dose 0.01-1 µM
How it was run: (§1)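 Confluent 3T3-L1 preadipocytes received differentiation cocktail (0.5 mM IBMX, 100 ng/mL dexamethasone, 2 µg/mL insulin) with compound (0.01–1 µM; metformin 1 mM) for 24 h. mRNA was measured by SYBR Green RT-qPCR (30 cycles), normalized to β-actin, with the differentiated control set to 1. N = 4 independent experiments.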

3T3-L1 [2] = experiment: Inhibition of mouse 3T3-L1 cells adipocyte differentiation assessed as reduction in adipogenic cocktail-induced C/EBPdelta mRNA expression after 24 hrs by RT-qPCR analysis; assay type: functional, cell-based; settings: dose 0.01-1 µM; how it was run: as §1
3T3-L1 [3] = experiment: Activation of AMPK pathway in adipogenic cocktail-induced mouse 3T3-L1 cells assessed as increase in phosphorylation AMPKalpha at Thr172 residue at 0.01 to 1 uM after 24 hrs by Western blot analysis; assay type: cell-based; settings: filed as activator, dose 0.01-1 µM
How it was run: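 Confluent 3T3-L1 pre-adipocytes exposed to adipogenic cocktail for 24 h with or without compound (0, 0.01, 0.1, 1 µM); DMSO vehicle. Lysates analysed by SDS-PAGE/Western blot for pAMPKα (Thr-172), normalized to actin, Ctrl set as 1. N = 4 independent experiments.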

[4] = Aqueous solubility in PBS buffer at pH 7.4 after 24 hrs; assay type: physicochemical
[5] = AUC(0 to t) in Sprague-Dawley rat at 5 mg/kg, po up to 24 hrs by LC-MS/MS analysis; assay type: ADME, organism-based; parameters: route oral, dose 5 mg/kg, time <=24; settings: in vivo
How it was run: (§2)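 Male Sprague-Dawley rats (180-220 g, n = 3) were dosed intragastrically at 5 mg/kg in ethanol/saline (5:95). Plasma was collected at 0, 30 min, 1, 2, 4, 8, 12 and 24 h post-dose and quantified by LC-MS/MS. Pharmacokinetic parameters were derived from the plasma concentration-time profile.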

[6] = Cmax in Sprague-Dawley rat at 5 mg/kg, po up to 24 hrs by LC-MS/MS analysis; assay type: ADME, organism-based; parameters: route oral, dose 5 mg/kg, time <=24; settings: in vivo
How it was run: (§3)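 Male SD rats (180–220 g, n = 3) received compound in ethanol/saline (5:95), either intravenously at 2 mg/kg or intragastrically at 5 mg/kg. Plasma was sampled at 0, 0.5, 1, 2, 4, 8, 12 and 24 h. Concentrations were measured by LC-MS/MS, and PK parameters were calculated from the concentration–time data.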

3T3-L1 [7] = experiment: Lipid lowering activity in mouse 3T3-L1 cells assessed as reduction in adipogenic cocktail-induced triglyceride levels incubated for 6 days by GPO-POD assay; assay type: functional, cell-based; settings: for EC50: 3T3-L1, 144 h
How it was run: (§4)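 Confluent 3T3-L1 cells were treated from day 0 in cocktail (IBMX, dexamethasone, insulin) for 3 days, then re-dosed in insulin medium for 3 more days. For dose–response, concentrations were 0–10 µM (0.01, 0.1, 0.3, 1, 3, 10). On day 6, cells were lysed in 0.2% Triton X-100 and TG was measured by GPO-POD and normalized to BCA protein as % of control. EC50 was fitted from the dose–response. N = 4.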

[8] = MRT(0 to infinity) in Sprague-Dawley rat at 5 mg/kg, po up to 24 hrs by LC-MS/MS analysis; assay type: ADME, organism-based; settings: in vivo; how it was run: as §3
[9] = Half life in Sprague-Dawley rat liver microsomes assessed as rate constant […] up to 60 mins in presence of NADPH by LC-MS/MS analysis; assay type: ADME, Microsome
[10] = Intrinsic clearance in Sprague-Dawley rat liver microsomes assessed as rate constant […] up to 60 mins in presence of NADPH by LC-MS/MS analysis; assay type: ADME, Microsome; settings: read-out: CLH
3T3-L1 [11] = experiment: Activation of AMPK pathway in mouse 3T3-L1 cells assessed as increase in oxygen consumption at 1 uM after 5 to 10 mins by XF-96 cell analyzer method; assay type: cell-based; settings: filed as activator, time 5-10 min
How it was run: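 3T3-L1 cells seeded in quintuplicate at 5000 cells/well in an XF-96 plate. Equilibrated in assay medium at 37 °C for 30 min. Baseline OCR measured over 3–5 min, then compound injected to final concentration and OCR measured at set time points. Cell number counted at end.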

[12] = AUC(0 to infinity) in Sprague-Dawley rat at 5 mg/kg, po up to 24 hrs by LC-MS/MS analysis; assay type: ADME, organism-based; parameters: route oral, dose 5 mg/kg, time <=24; settings: in vivo; how it was run: as §2
[13] = Stability in Sprague-Dawley rat liver microsomes assessed as rate constant […] up to 60 mins in presence of NADPH by LC-MS/MS analysis; assay type: ADME, Microsome
[14] = Tmax in Sprague-Dawley rat at 5 mg/kg, po up to 24 hrs by LC-MS/MS analysis; assay type: ADME, organism-based; settings: in vivo
How it was run: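 Male Sprague-Dawley rats (180-220 g, n = 3) were dosed intragastrically at 5 mg/kg in ethanol/saline (5:95); a separate iv arm received 2 mg/kg. Blood was drawn at 0, 30 min, 1, 2, 4, 8, 12 and 24 h and centrifuged to obtain plasma. Drug levels were measured by LC-MS/MS, and pharmacokinetic parameters were calculated from the concentration–time data.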

[15] = Effect on total AKT level in mouse C2C12 cells at 1 uM after 6 hrs by Western blot analysis; assay type: ADME, cell-based; settings: c2c12, 6 h
3T3-L1 [16] = experiment: Activation of AMPK pathway in mouse 3T3-L1 cells assessed as increase in number of mitochondria copy at 1 uM after 24 hrs in presence of compound C by mito-tracker staining based Confocal microscopic method
How it was run: (§5)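 3T3-L1 cells grown in DMEM with 10% FBS at 37 °C and 5% CO2. After treatment, cells were stained for 30 min at 37 °C in the dark with 1 µM Mito-Tracker plus Hoechst 33342 (1:1000) and imaged by confocal microscopy (excitation 633 and 405 nm). Mitochondrial copy number was also taken as the mtDNA/nDNA ratio by PCR (cytochrome C versus 18S rRNA).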

[17] = Half life in Sprague-Dawley rat at 5 mg/kg, po up to 24 hrs by LC-MS/MS analysis; assay type: ADME, organism-based; settings: in vivo; how it was run: as §3
[18] = biological target: RAC-alpha serine/threonine-protein kinase (Mus musculus) (UniProt P31750); experiment: Activation of AKT in mouse C2C12 cells assessed as AKT phosphorylation at […] 308 residue at 1 uM after 6 hrs by Western blot analysis; assay type: cell-based
How it was run: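 C2C12 myoblasts kept in DMEM with 10% FBS and 1% penicillin/streptomycin at 37 °C under 5% CO2.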

3T3-L1 [19] = experiment: Activation of AMPK pathway in mouse 3T3-L1 cells assessed as increase in number of mitochondria copy at 1 uM after 24 hrs by mito-tracker staining based Confocal microscopic method; settings: filed as activator; how it was run: as §5
3T3-L1 [20] = experiment: Lipid lowering activity in mouse 3T3-L1 cells assessed as reduction in adipogenic cocktail-induced triglyceride levels at 1 uM incubated for 6 days by GPO-POD assay relative to control; assay type: functional; parameters: scale not given: the % may be the effect or the level left; settings: time 6 day; how it was run: as §4
3T3-L1 [21] = experiment: Inhibition of mouse 3T3-L1 cells adipocyte differentiation assessed as reduction in adipogenic cocktail-induced C/EBPalpha mRNA expression after 24 hrs by RT-qPCR analysis; assay type: functional, cell-based; settings: dose 0.01-1 µM; how it was run: as §1
[22] = Oral bioavailability in Sprague-Dawley rat at 5 mg/kg up to 24 hrs by LC-MS/MS analysis; assay type: ADME, organism-based; settings: in vivo; how it was run: as §3

Sequence of RAC-alpha serine/threonine-protein kinase (Mus musculus) (P31750 whole entry): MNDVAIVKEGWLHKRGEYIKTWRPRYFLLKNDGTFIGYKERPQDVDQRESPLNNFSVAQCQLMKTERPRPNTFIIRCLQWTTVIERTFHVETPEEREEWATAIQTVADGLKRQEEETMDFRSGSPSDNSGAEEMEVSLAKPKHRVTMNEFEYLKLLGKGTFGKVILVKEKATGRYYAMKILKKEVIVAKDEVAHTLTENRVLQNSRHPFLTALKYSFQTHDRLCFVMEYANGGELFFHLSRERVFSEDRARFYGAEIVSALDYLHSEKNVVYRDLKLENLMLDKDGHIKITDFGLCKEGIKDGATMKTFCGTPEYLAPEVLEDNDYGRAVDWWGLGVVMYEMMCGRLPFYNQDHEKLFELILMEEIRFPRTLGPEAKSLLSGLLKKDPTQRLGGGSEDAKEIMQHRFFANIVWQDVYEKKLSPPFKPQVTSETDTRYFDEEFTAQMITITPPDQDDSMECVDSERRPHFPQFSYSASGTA

For `CN(C)CCCNc1nc(-c2[nH]c3ccccc3c2C=O)nc2ccccc12`, the inhibition (3T3-L1 [1]) was “Dose-dependent effect”, the inhibition (3T3-L1 [2]) was “Dose-dependent effect” and the Activity (3T3-L1 [3]) was “Active”. The solubility at 24 h [4] was 41.1 µg/mL (≈ 110 µM), the AUC(0-t) at 24 h [5] was 247 ng·h/mL and the Cmax [6] was 23.8 ng/mL. For the same compound, the EC50 (3T3-L1 [7]) was 91 nM, the MRT inf [8] was 9.62 h and the half-life [9] was 131 min. The microsomal CLint [10] was 6.3 µL/min/mg, the Activity (3T3-L1 [11]) was “Active” and the AUC(0-inf) [12] was 294 ng·h/mL. For the same compound, the k el at 1 h [13] was 8.83e-05 s⁻¹, the Tmax [14] was 4.7 h and the Activity [15] was “Non-Toxic”. The Activity (3T3-L1 [16]) was “inactive”, the half-life [17] was 306 min and the Activity [18] was “inactive”. The Activity (3T3-L1 [19]) was “Active”, the Activity (3T3-L1 [20]) was 79.2% and the inhibition (3T3-L1 [21]) was “Dose-dependent effect”. For the same compound, the bioavailability [22] was 43.8%.

With `COc1ccc2[nH]c(-c3nc(NCCCCN4CCCC4)c4ccccc4n3)c(C=O)c2c1` the inhibition (3T3-L1 [1]) was “Dose-dependent effect”, the inhibition (3T3-L1 [2]) was “Dose-dependent effect” and the Activity (3T3-L1 [3]) was “Active”. The solubility at 24 h [4] was 73.3 µg/mL (≈ 165 µM), the AUC(0-t) at 24 h [5] was 374 ng·h/mL and the Cmax [6] was 37.1 ng/mL. The EC50 (3T3-L1 [7]) was 33 nM, the Activity (3T3-L1 [7]; dose 1-5 µM, time 6.0 day) was “Dose-dependent effect” and the MRT inf [8] was 7.5 h. The half-life [9] was 187 min, the microsomal CLint [10] was 3.7 µL/min/mg and the Activity (3T3-L1 [11]) was “Active”. The AUC(0-inf) [12] was 384 ng·h/mL, the k el at 1 h [13] was 6.17e-05 s⁻¹ and the Tmax [14] was 4 h. For the same compound, the Activity [15] was “Non-Toxic”, the Activity (3T3-L1 [16]) was “inactive” and the half-life [17] was 252 min. For the same compound, the Activity [18] was “inactive”, the Activity (3T3-L1 [19]) was “Active” and the Activity (3T3-L1 [20]) was “>=50%”. For the same compound, the inhibition (3T3-L1 [21]) was “Dose-dependent effect” and the bioavailability [22] was 48.6%.
